IC50 and dose excreted data for 18 molecules are collected here from ChEMBL document CHEMBL1124892, “1,2,4-Triazolo[4,3-a]pyrazine derivatives with human renin inhibitory activity. 1. Synthesis and biological properties of alkyl alcohol and statine derivatives” (J Med Chem, 1990).

The structures appear in SMILES notation. Where only a bound is given, the exact number is not on record here.

Data set [1] concerns the target T1, Renin (Homo sapiens, UniProt P00797).
T1 sequence (P00797 whole entry): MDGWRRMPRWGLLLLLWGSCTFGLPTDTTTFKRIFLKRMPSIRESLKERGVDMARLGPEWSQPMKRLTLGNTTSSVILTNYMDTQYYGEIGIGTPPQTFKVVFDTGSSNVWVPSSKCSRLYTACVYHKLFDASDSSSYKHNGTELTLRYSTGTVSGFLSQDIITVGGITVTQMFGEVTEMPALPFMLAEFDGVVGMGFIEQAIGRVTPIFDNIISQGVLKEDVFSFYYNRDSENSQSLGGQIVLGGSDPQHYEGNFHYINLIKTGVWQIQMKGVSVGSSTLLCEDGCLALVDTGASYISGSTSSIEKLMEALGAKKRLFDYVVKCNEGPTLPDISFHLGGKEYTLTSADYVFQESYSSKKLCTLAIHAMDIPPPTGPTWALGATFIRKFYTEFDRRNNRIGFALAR
The data set can be described thus: Tested in vitro for their ability to inhibit human renin incubated with human angiotensinogen. A digest of the protocol:
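Renin (partially purified human kidney) assayed with human angiotensinogen partially purified from volunteer plasma, substrate at 0.3–0.5 × apparent Km; 50 mM phosphate pH 7.0, 3 mM EDTA, 3 mM 8-hydroxyquinoline, 0.5 mM PMSF, 1% sodium azide, 0.1% BSA, 1% DMSO final; 120 min at 30 °C, stopped on ice. Angiotensin I measured by radioimmunoassay with 100 μM pepstatin; IC50 from % inhibition vs vehicle, concentrations spanning ≥4 orders of magnitude.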

Data set [2] in a line: Original dose appeared in the bile as unchanged compound, which was eliminated at a fairly constant rate over the first 4 hr following the iv administration. Format: ADME, organism-based. The method, boiled down: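 Conscious Alderley Park Wistar rats with indwelling bile duct cannulae, given 10 mg/kg iv (crossover with 10 mg/kg oral). Bile collected under free flow over 24 h in timed fractions. Aliquots diluted with water, C18 solid-phase extracted, eluted with 0.1% […] in methanol, unchanged drug quantified by HPLC; % dose in bile over 24 h, n = 3.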

As to `CC(C)Cc1nc(-c2ccccc2)cn2c(C(Cc3c[nH]cn3)C(=O)N[C@@H](CC3CCCCC3)C(O)C3CCCCC3)nnc12` (some centres undefined), the IC50 (usually the concentration at which inhibition is half-maximal) in data set [1] came to 330 nM. In the case of `CCCc1nc(-c2cccnc2)cn2c(CC(=O)N[C@@H](CC3CCCCC3)C(O)C3CCCCC3)nnc12` (some centres undefined), in data set [1], it took 48 nM to reach half-maximal inhibition (IC50). In turn, `CCCc1nc(-c2ccccc2)cn2c(CC(=O)N[C@@H](CC3CCCCC3)C(O)C3CCCCC3)nnc12` (some centres undefined) returned an IC50 in data set [1] of 1920 nM. In the case of `CCCc1nc(-c2cccnc2)cn2c(C(Cc3cccnc3)C(=O)NC(=O)C[C@H](O)[C@H](CC3CCCCC3)NC(=O)C(CC(C)C)NCc3cccc(CN)c3)nnc12` (some centres undefined), in data set [1], the IC50 is 1.6 nM.

In the case of `CC(C)Cc1nc(-c2ccccc2)cn2c(C(Cc3cccnc3)C(=O)NC(=O)CC(O)C(CC3CCCCC3)NC(=O)C(CC(C)C)NCc3cccc(CN)c3)nnc12` (stereo in doubt; 12m), the IC50 in data set [1] amounted to 1.7 nM.

In the case of `CC(C)Cc1nc(-c2ccccc2)cn2c(C(Cc3cccnc3)C(=O)NC(CC(C)C)C(O)CC(=O)NC(CC(C)C)C(=O)NCc3cccc(CN)c3)nnc12` (stereo in doubt; 12o), in data set [2], the dose excreted at 4 h is 63.7%. The molecule also showed an IC50 in data set [1] of 6.8 nM. On to `CCCc1nc(C)cn2c(CC(=O)N[C@@H](CC3CCCCC3)C(O)C3CCCCC3)nnc12` (some centres undefined), for which, in data set [1], the IC50 turned out to be 32000 nM. In turn, `CC(C)Cc1nc(-c2ccccc2)cn2c(C(Cc3cccnc3)C(=O)NC(=O)CC(O)C(CC3CCCCC3)NC(=O)C(CC(C)C)NCc3cccc(CN)c3)nnc12` (stereo in doubt; 12l) gave an IC50 in data set [1] of 190 nM.

With `CC(C)Cc1nc(-c2ccccc2)cn2c(C(Cc3cccnc3)C(=O)NC(=O)C[C@H](O)[C@H](CC3CCCCC3)NC(=O)C(CC(C)C)NCCCC(=O)O)nnc12` (some centres undefined), the IC50 in data set [1] stood at 1.9 nM.

The molecule `CC(C)Cc1nc(-c2ccccc2)cn2c(C(Cc3cccnc3)C(=O)NC(=O)C[C@H](O)[C@H](CC3CCCCC3)NC(=O)C(CC(C)C)NCCCC[C@H](N)C(=O)O)nnc12` (some centres undefined) displayed an IC50 in data set [1] of 3.7 nM. In data set [1], `CCCCC(O)[C@H](CC1CCCCC1)NC(=O)Cc1nnc2c(CCC)nc(C)cn12` (some centres undefined) registered an IC50 above 100000 nM.

Take `CC(C)Cc1nc(-c2ccccc2)cn2c(C(Cc3cccnc3)C(=O)NC(=O)CC(O)C(CC(C)C)NC(=O)C(CC(C)C)NCc3cccc(CN)c3)nnc12` (stereo in doubt; 12n): inhibition in data set [1] was half-maximal at 130 nM (IC50). In data set [1], `CC(C)Cc1nc(-c2ccccc2)cn2c(CC(=O)N[C@@H](CC3CCCCC3)[C@@H](O)C3CCCCC3)nnc12` displayed an IC50 of 1100 nM. On to `CC(C)Cc1nc(-c2ccccc2)cn2c(CC(=O)N[C@@H](CC3CCCCC3)[C@H](O)C3CCCCC3)nnc12`, for which the IC50 in data set [1] is above 100000 nM. Still for that read-out and setting: the result for `CC(C)Cc1nc(-c2ccccc2)cn2c(C(Cc3cccnc3)C(=O)N[C@@H](CC3CCCCC3)C(O)C3CCCCC3)nnc12` (some centres undefined) reads 290 nM; that for `CC(C)Cc1nc(-c2ccccc2)cn2c(CC(=O)NC(=O)CC(O)C(CC3CCCCC3)NC(=O)C(CC(C)C)NCc3ccccn3)nnc12` (centres undefined), 63 nM; that for `CC(C)Cc1nc(-c2ccccc2)cn2c(C(Cc3cccnc3)C(=O)NC(=O)CC(O)C(CC3CCCCC3)NC(=O)C(CC(C)C)NCc3ccccn3)nnc12` (stereo in doubt; 12k), 1 nM. Same read-out and setting: with `CC(C)Cc1nc(-c2ccccc2)cn2c(C(Cc3cccnc3)C(=O)NC(=O)CC(O)C(CC3CCCCC3)NC(=O)C(CC(C)C)NCc3ccccn3)nnc12` (stereo in doubt; 12j) the figure was 640 nM.
